# Reference: publication PMC6407737 (Targeted Oncology, 2019)
# Entries after “also recorded” stand apart in the source; their conditions may differ. Read-outs that look alike come from different tables or passages of the source. Marks after values point to notes of the source that are not given here.
# What was measured:
# [1] = Plasma and urine pharmacokinetics in cycle 1; format: in vivo, human
# [2] = rats; cited from earlier work
# [3] = Phase I dose-finding study: safety, DLT and MTD; format: in vivo, human
# Summary of the method: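 Open-label 3 + 3 dose escalation in cohorts of three to six patients. Oral dosing was once daily, continuous, in 28-day cycles, starting at 50 mg, with 100 and 200 mg planned. DLT was assessed during cycle 1. MTD was the highest level with DLT in none or one of six patients, followed by an expansion cohort at that dose. AEs were graded by CTCAE v4.03 in all patients receiving ≥1 dose.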
# [4] = liquid dispersion vs. tablet; with/without a high-calorie meal; cited from earlier work
# MiaPaCa2 xenograft = details: QD; cited from earlier work
# [5] = system: advanced or metastatic non-hematologic malignancies; details: FIH study; cited from earlier work
# [6] = system: advanced or metastatic solid tumors; assay: Investigator-assessed anti-tumor activity, RECIST version 1.1; format: in vivo, human
# Summary of the method: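 Open-label phase I study in Japanese and Taiwanese patients (ECOG 0–1) given oral drug once daily, continuously, in 28-day cycles at 50, 100 or 200 mg. CT/MRI at screening, at end of cycle 2, then every two cycles until treatment ended. Objective response was CR or PR; disease control was CR, PR or SD. Evaluable patients had baseline plus ≥1 post-baseline assessment. Analysis was descriptive on patients receiving ≥1 dose.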
# [7] = cited from earlier work
# [8] = dogs; cited from earlier work
# advanced solid tumors = details: mixed populations of patients with advanced solid tumors; cited from earlier work
# [9] = at lesser frequency than BI 853520; cited from earlier work
# [10] = 200 mg QD, N = 10, geometric mean
structure (smiles),measurement,setting,value
COc1cc(C(=O)NC2CCN(C)CC2)c(F)cc1Nc1ncc(C(F)(F)F)c(Oc2cccc3c2C(=O)N(C)C3)n1 [BI 853520],cumulative fraction excreted in urine,[1]; 200 mg QD cohort,less than 9%
same,"RA,AUC (accumulation ratio, AUC at steady state / single dose)",[1]; [10],2.15
same,"RA,Cmax (accumulation ratio, Cmax at steady state / single dose)",[1]; [10],1.62
same,trough plasma concentrations,"[1]; cycle 1, repeated QD dosing",stable from day 8 to day 28
same,AUC(0-inf),"[1]; human, plasma, oral, 200 mg, AUC0−∞, single dose, 200 mg QD cohort, N = 15, geometric mean",26.3 µM·h
same,AUC,"[1]; human, plasma, oral, 200 mg, AUCτ,1, single dose, 200 mg QD cohort, N = 15, geometric mean",15.3 µM·h
same,Cmax,"[1]; human, plasma, oral, 200 mg, Cmax, single dose, 200 mg QD cohort, N = 15, geometric mean",1570 nM
same,Vd/F,"[1]; human, plasma, oral, 200 mg, Vz/F, single dose, 200 mg QD cohort, N = 15, geometric mean",391 L
same,Tmax,"[1]; human, plasma, oral, 200 mg, tmax, single dose, 200 mg QD cohort, N = 15, median",2 h
same,half-life,"[1]; human, plasma, oral, 200 mg, t½, single dose, 200 mg QD cohort, N = 15, geometric mean",1250 min
same,"tmax,ss","[1]; multiple dose, steady state day 28, 200 mg QD, N = 10, median",2.94 h
same,"CL/F,ss","[1]; multiple dose, steady state, 200 mg QD, N = 10, geometric mean",155 mL/min
same,"fe0−24,ss","[1]; multiple dose, steady state, 200 mg QD, urine, N = 10, geometric mean",8.86%
same,CL/F,"[1]; single dose, 200 mg QD cohort, N = 15, geometric mean",216 mL/min
same,fe0–24,"[1]; single dose, 200 mg QD cohort, urine, data for 13 patients, geometric mean",5.60^b %
same,principal toxicological target organs,[2],gastrointestinal tract and liver
same,evaluable patients treated at the MTD who experienced DLT,[3]; 200 mg QD,two of 15
same,drug-related serious AEs,[3]; 21 treated patients,None of the SAEs was considered drug-related
same,patients who discontinued treatment due to AEs,[3]; 21 treated patients,19%
same,patients with drug-related adverse events,[3]; 21 treated patients,90%
same,patients with drug-related diarrhea,[3]; 21 treated patients,38%
same,patients with drug-related nausea,[3]; 21 treated patients,29%
same,patients with drug-related proteinuria,[3]; 21 treated patients,48%
same,patients with drug-related vomiting,[3]; 21 treated patients,19%
same,patients with serious AEs (SAEs),[3]; 21 treated patients,24%
same,dose-limiting toxicities during cycle 1,"[3]; 50, 100, or 200 mg cohorts",no dose-limiting toxicities were observed; also recorded: no DLTs were observed
same,Any drug-related AE,"[3]; N = 21, all dose cohorts",19 (90) N (%)
same,Drug-related AE: AST increased,"[3]; N = 21, all dose cohorts",1 (5) N (%)
same,Drug-related AE: Abdominal pain upper,"[3]; N = 21, all dose cohorts",1 (5) N (%)
same,Drug-related AE: Anemia,"[3]; N = 21, all dose cohorts",1 (5) N (%)
same,Drug-related AE: Back pain,"[3]; N = 21, all dose cohorts",1 (5) N (%)
same,Drug-related AE: Blood bilirubin increased,"[3]; N = 21, all dose cohorts",1 (5) N (%)
same,Drug-related AE: Blood creatinine increased,"[3]; N = 21, all dose cohorts",1 (5) N (%)
same,Drug-related AE: Decreased appetite,"[3]; N = 21, all dose cohorts",2 (10) N (%)
same,Drug-related AE: Dehydration,"[3]; N = 21, all dose cohorts",1 (5) N (%)
same,Drug-related AE: Diarrhea,"[3]; N = 21, all dose cohorts",8 (38) N (%)
same,Drug-related AE: Dupuytren’s contracture,"[3]; N = 21, all dose cohorts",2 (10) N (%)
same,Drug-related AE: Erectile dysfunction,"[3]; N = 21, all dose cohorts",1 (5) N (%)
same,Drug-related AE: Fatigue,"[3]; N = 21, all dose cohorts",1 (5) N (%)
same,Drug-related AE: Inguinal hernia,"[3]; N = 21, all dose cohorts",1 (5) N (%)
same,Drug-related AE: Nausea,"[3]; N = 21, all dose cohorts",6 (29) N (%)
same,Drug-related AE: Proteinuria,"[3]; N = 21, all dose cohorts",10 (48) N (%)
same,"Drug-related AE: Rash, maculo-papular","[3]; N = 21, all dose cohorts",2 (10) N (%)
same,Drug-related AE: Vomiting,"[3]; N = 21, all dose cohorts",4 (19) N (%)
same,maximum tolerated dose (MTD),"[3]; QD continuous daily dosing, 28-day cycles, Japanese and Taiwanese patients",200 mg
same,DLTs reported overall during the study,"[3]; all treated patients, all cycles",three of 21
same,impact of formulation and food on pharmacokinetics,[4],neither formulation (liquid dispersion vs. tablet) nor administration with/without a high-calorie meal have notable impact
same,active dose,MiaPaCa2 xenograft,12.5 mg/kg
same,disease control rate,[5],27%
same,median duration of disease control,[5],3.3 months
same,radiographic objective responses,[5],no radiographic objective responses were reported
same,confirmed objective response rate,[6]; 21 treated patients,5%
same,disease control rate,[6]; 21 treated patients,29%
same,patients with progressive disease,[6]; 21 treated patients,57%
same,Best confirmed response: Complete response,[6]; N = 21,0 N (%)
same,Best confirmed response: Progressive disease,[6]; N = 21,12 (57) N (%)
same,Best confirmed response: Stable disease,[6]; N = 21,5 (24)^d N (%)
same,Best confirmed response: Objective response,"[6]; N = 21, complete response or partial response",1 (5) N (%)
same,Best confirmed response: Disease control,"[6]; N = 21, complete response, partial response, or stable disease",6 (29) N (%)
same,Best confirmed response: Partial response,"[6]; N = 21, patient with gastric cancer (100 mg cohort)",1 (5)^c N (%)
same,median duration of disease control,[6]; six patients with confirmed disease control,3.7 months
same,DLTs or DRAEs of grade ≥ 2,[7]; 50 mg QD or 100 mg QD,neither 50 mg QD or 100 mg QD had resulted in dose-limiting toxicities
same,maximum tolerated dose (MTD),"[7]; QD continuous dosing, predominantly (92%) Caucasian population",200 mg
same,patients with grade 3 proteinuria,[7]; dose expansion phase of the FIH study,21%
same,principal toxicological target organs,[8],gastrointestinal tract and liver
CONC(=O)c1ccccc1Nc1cc(Nc2cc(C)nn2C(C)C)ncc1Cl [GSK2256098],anti-tumor activity in phase I,advanced solid tumors,evidence of disease stabilization
same,proteinuria,[9],Proteinuria has been reported
CN(c1ncccc1CNc1nc(Nc2ccc3c(c2)CC(=O)N3)ncc1C(F)(F)F)S(C)(=O)=O [PF-00562271],anti-tumor activity in phase I,advanced solid tumors,evidence of disease stabilization
same,proteinuria,[9],Proteinuria has been reported
CNC(=O)c1ccc(Nc2ncc(C(F)(F)F)c(NCc3nccnc3N(C)S(C)(=O)=O)n2)cc1 [VS-6063],anti-tumor activity in phase I,advanced solid tumors,evidence of disease stabilization
